Results published in ChEMBL document CHEMBL1129303, “Potent human immunodeficiency virus type 1 protease inhibitors that utilize noncoded D-amino acids as P2/P3 ligands” (J Med Chem, 1996).

Tests used:
CCRF-CEM [1] = assay: Antiviral activity against CEM cells; assay type: functional, cell-based; details: Homo sapiens
MT2 = assay: Antiviral activity against MT-2 cells; assay type: functional, cell-based; details: Homo sapiens
[2] = biological target: Human immunodeficiency virus type 1 protease (Human immunodeficiency virus 1, UniProt Q72874); assay: Inhibitory activity against HIV-1 protease
[3] = Maximum plasma concentration in rat upon oral administration of 40 mg/kg; assay type: ADME, organism-based; set-up: dose 40 mg/kg, route oral
Procedure, shortened: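 Fasted (16-18 h) Harlan Sprague-Dawley rats, jugular cannula implanted ≥48 h earlier, gavaged 40 mg/kg in acacia/Tween emulsion, n=2. Plasma from 0-4 h blood draws diluted 1:49 and assayed by HIV protease cleavage of FITC-labelled peptide (5 h, 37 °C, MES pH 5.5) with HPLC quantitation. Inhibitory activity read against a standard curve of parent compound; Cmax is the peak.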

CCRF-CEM [4] = assay: In vitro inhibitory activity against replication of HIV type-1 virus in CEM cells; assay type: functional, cell-based; details: Homo sapiens

Row | SMILES | IC50 (CCRF-CEM [1]) [nM] | IC50 (MT2) [nM] | IC50 [2] [nM] | Cmax [3] [ng/mL] | IC50 (CCRF-CEM [4]) [nM]
1 | CC(C)(C)NC(=O)c1ccccc1C[C@@H](O)[C@H](Cc1ccccc1)NC(=O)[C@H](CSc1ccc2ccccc2n1)NS(C)(=O)=O | 5400 | 6440 | 60 | – | –
2 | CC(C)(C)NC(=O)c1ccccc1C[C@@H](O)[C@H](Cc1ccccc1)NC(=O)[C@H](CSc1ccccc1)NS(C)(=O)=O | 4370 | 2750 | 44 | – | –
3 | CC(C)(C)NC(=O)c1ccccc1C[C@@H](O)[C@H](Cc1ccccc1)NC(=O)[C@@H](N)CC(=O)OCc1ccccc1 | – | – | > 1000 | – | –
4 | CC(=O)N[C@@H](CSc1ccccc1)C(=O)N[C@@H](Cc1ccccc1)[C@H](O)Cc1ccccc1C(=O)NC(C)(C)C | 5400 | 11300 | 220 | – | –
5 | CC(C)(C)NC(=O)c1ccccc1C[C@@H](O)[C@H](Cc1ccccc1)NC(=O)[C@H](CSc1ccc2ccccc2c1)NS(C)(=O)=O | 530 | 800 | 1.8 | – | –
6 | CC(C)(C)NC(=O)c1ccccc1C[C@@H](O)[C@H](Cc1ccccc1)NC(=O)[C@H](C[S+]([O-])c1cccc2ccccc12)NS(C)(=O)=O (stereo not given in full) | < 0.5 | 6 | 0.45 | < 250 | 0.8
7 | CC(C)(C)NC(=O)c1ccccc1C[C@@H](O)[C@H](Cc1ccccc1)NC(=O)[C@H](C[S+]([O-])c1ccccc1)NS(C)(=O)=O (stereo not given in full) | 100 | 500 | 1.9 | – | –
8 | CCCC(=O)N[C@@H](CC(=O)OCc1ccccc1)C(=O)N[C@@H](Cc1ccccc1)[C@H](O)Cc1ccccc1C(=O)NC(C)(C)C | 8700 | 24200 | 323 | – | –
9 | CC(C)(C)NC(=O)c1ccccc1C[C@@H](O)[C@H](Cc1ccccc1)NC(=O)[C@H](CS(=O)(=O)c1cccc2ccccc12)NS(C)(=O)=O | < 0.5 | 8.8 | 0.44 | – | 49
10 | COc1ccc(SC[C@H](NS(C)(=O)=O)C(=O)N[C@@H](Cc2ccccc2)[C@H](O)Cc2ccccc2C(=O)NC(C)(C)C)cc1 | 1800 | 1910 | 16 | – | –
11 | CC(C)(C)NC(=O)c1ccccc1C[C@@H](O)[C@H](Cc1ccccc1)NC(=O)[C@H](C[S+]([O-])c1ccc(F)cc1)NS(C)(=O)=O (stereo not given in full) | 165 | 900 | 0.38 | 2200 | –
12 | CC(C)(C)NC(=O)c1ccccc1C[C@@H](O)[C@H](Cc1ccccc1)NC(=O)[C@H](CSc1ccccn1)NS(C)(=O)=O | – | – | 910 | – | –
13 | CC(C)(C)NC(=O)c1ccccc1C[C@@H](O)[C@H](Cc1ccccc1)NC(=O)[C@H](CSc1ccc(F)cc1)NS(C)(=O)=O | 2130 | 2880 | 4.4 | – | –
14 | CC(C)(C)NC(=O)c1ccccc1C[C@@H](O)[C@H](Cc1ccccc1)NC(=O)[C@H](CS(=O)(=O)c1ccc2ccccc2n1)NS(C)(=O)=O | < 0.5 | 5 | 0.3 | < 100 | 12
15 | COc1ccc(S(=O)(=O)C[C@H](NS(C)(=O)=O)C(=O)N[C@@H](Cc2ccccc2)[C@H](O)Cc2ccccc2C(=O)NC(C)(C)C)cc1 | 54 | 150 | 2.4 | < 300 | 107
16 | CCC(=O)N[C@@H](CC(=O)OCc1ccccc1)C(=O)N[C@@H](Cc1ccccc1)[C@H](O)Cc1ccccc1C(=O)NC(C)(C)C | 5200 | 9880 | 73 | – | –
17 | CC(C)(C)NC(=O)c1ccccc1C[C@@H](O)[C@H](Cc1ccccc1)NC(=O)[C@H](CS(=O)(=O)c1ccccc1)NS(C)(=O)=O | 72 | 176 | 5.7 | < 300 | 83
18 | CC(=O)N[C@@H](C[S+]([O-])c1ccc2ccccc2n1)C(=O)N[C@@H](Cc1ccccc1)[C@H](O)Cc1ccccc1C(=O)NC(C)(C)C (stereo not given in full) | 72 | 180 | 0.25 | – | –
